This note sets out measurements from ChEMBL document CHEMBL1125119, “Pyrroloisoquinoline antidepressants. 3. A focus on serotonin” (J Med Chem, 1990).

Experiment [1] concerns Mus musculus. Briefly: In vivo effect on Tetrabenazine motor activity in mice following i.p. administration. It counts as functional. The settings on record: ip.
In experiment [2] the test system is Rattus norvegicus. Briefly: Tested in vivo for serotonin syndrome antagonizing activity in rat at a dose of 4 mg/kg.
Experiment [3] concerns Mus musculus. Description: Tested in vivo for head twitches antagonizing activity in mice. The format is functional.
Experiment [4] concerns Mus musculus. Description: Tested in vivo for head twitches antagonizing activity in mice at a dose of 5 mg/kg. The format is functional. The essentials:
(§1)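 Male Swiss CD-1 mice (19–24 g), 10 per dose, received test compound s.c. 30 min later they got a subthreshold dose of L-5-hydroxytryptophan (50 mg/kg i.p.). After 15 min acclimation, presence or absence of head twitches was scored over 2 min. Results were expressed as percent responding or as ED50 by probit analysis, using at least three doses.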

For experiment [5], the target named is serotonin transporter (Rattus norvegicus). Briefly: Tested in vitro for serotonin(5-HT) neuronal uptake inhibition.
For experiment [6], the system named is dopamine transporter (Rattus norvegicus). Description: Tested in vitro for dopamine(DA) neuronal uptake inhibition.
Experiment [7] relates to Mus musculus. Briefly: In vivo effect on Tetrabenazine ptosis activity in mice following i.p. administration. The format is functional. As to conditions: ip.
Experiment [8] concerns norepinephrine transporter (Rattus norvegicus). Description: Tested in vitro for norepinephrine (NE) neuronal uptake inhibition.
Experiment [9] concerns the target dopamine transporter (Rattus norvegicus). Briefly: Tested in vitro for dopamine(DA) neuronal uptake inhibition. The source holds these as a separate data set.
Experiment [10] has as its system Rattus norvegicus. Briefly: Tested in vivo for serotonin syndrome antagonizing activity in rat at a dose of 4 mg/kg. It counts as functional.
The target in experiment [11] is norepinephrine transporter (Rattus norvegicus). Description: Tested in vitro for norepinephrine (NE) neuronal uptake inhibition. This is another data set of the same source.
In experiment [12] the test system is Rattus norvegicus. Description: Tested in vivo for serotonin syndrome antagonizing activity in rat. The format is functional.
For experiment [13], the system named is Rattus norvegicus. Briefly: Tested in vivo for serotonin syndrome antagonizing activity in rat at a dose of 4 mg/kg on oral administration. The format is functional.
Experiment [14] relates to Rattus norvegicus. Briefly: Tested in vivo for serotonin syndrome antagonizing activity in rat at a dose of 5 mg/kg. The format is functional.
The subject of experiment [15] is Mus musculus. Briefly: Tested in vivo for head twitches antagonizing activity in mice at a dose of 2 mg/kg. It counts as functional. In short, it runs like this:
as §1

Experiment [16] concerns serotonin transporter (Rattus norvegicus). Briefly: Tested in vitro for serotonin(5-HT) neuronal uptake inhibition. This is another data set of the same source.
In experiment [17] the test system is Rattus norvegicus. Description: Tested in vivo for serotonin syndrome antagonizing activity in rat at a dose of 40 mg/kg. It counts as functional. The settings on record: read-out: Inhibition.
In experiment [18] the test system is Rattus norvegicus. Briefly: Tested in vivo for serotonin syndrome antagonizing activity in rat on oral administration. The format is functional.

For the compound `CSc1ccc([C@@H]2CN3CCC[C@H]3c3ccccc32)cc1`, the 50% effective dose (ED50) (in general, the midpoint of the dose-response relation) in the experiment on Mus musculus [1] was > 30 mg/kg; in the experiment on Mus musculus [3] (Mus musculus, read-out: ED50), ~10 mg/kg. In the experiment on Rattus norvegicus [2], the inhibition in vivo at 4 mg/kg was 4.5%.

`CSc1ccccc1C1CN2CCCC2c2ccccc21` (stereo unspecified): in the experiment on Mus musculus [4], the inhibition in vivo at 5 mg/kg stood at 30%.

As for `CSc1ccc(C2CN3CCC[C@H]3c3c(Cl)cccc32)cc1.Cl` (stereo partly specified), the inhibition constant (Ki) – broadly, the equilibrium dissociation constant of an inhibitor or competing ligand from its target – in experiment [5] was ~100 nM. Besides, the inhibition in vivo at 5 mg/kg in the experiment with Mus musculus [4] came out at 30%. The values for the ED50 in the experiment on Mus musculus [1] and in the experiment on Mus musculus [7] were ~1 mg/kg and 3 mg/kg, respectively. In addition, the Inhibition in experiment [6] and in experiment [8] was 10% each time.

Regarding `C#Cc1ccc(C2CN3CCCC3c3ccccc32)cc1` (stereo unspecified), the ED50 with Mus musculus [3] (Mus musculus, read-out: ED50) is ~1 mg/kg.

Turning to `FC(F)(F)c1ccc(C2CN3CCCC3c3ccccc32)cc1` (stereo unspecified), the Ki in experiment [9] turned out to be 128 nM; in [11], 10.6 nM. For the same compound, the ED50 is > 3 mg/kg in the experiment with Mus musculus [1]; ~2 mg/kg in the experiment with Mus musculus [7]; 0.55 mg/kg in the experiment on Mus musculus [3] (Mus musculus, read-out: ED50). Besides, the inhibition in vivo at 4 mg/kg with Rattus norvegicus [10] amounted to 5.8%.

In the case of `C[S+]([O-])c1ccc(C2CN3CCCC3c3ccccc32)cc1` (stereo in doubt; 11b), the inhibitory constant (Ki) was 597 nM in [5], 6180 nM in experiment [9] and 723 nM in experiment [11]. For the same compound, the results for the ED50 in the experiment on Mus musculus [1] and with Mus musculus [3] were > 3 mg/kg and 0.55 mg/kg, respectively.

For `CSc1ccc(C2CN3CCC[C@@H]3c3c(Cl)cccc32)cc1.Cl` (stereo partly specified), the Ki in experiment [5] worked out at 3 nM; in experiment [9], 290 nM; in experiment [11], 23.1 nM. Besides, the ED50 in the experiment on Mus musculus [1] amounted to 3 mg/kg; with Mus musculus [7], 3 mg/kg; in the experiment with Mus musculus [3] (Mus musculus, read-out: ED50) it was 1.04 mg/kg.

For the compound `CN(C)CCCN1c2ccccc2CCc2ccccc21` [IMIPRAMINE], the ED50 with Mus musculus [1] is 0.58 mg/kg; in the experiment with Mus musculus [7] it was 0.98 mg/kg; in the experiment with Rattus norvegicus [12], > 25 mg/kg; in the experiment with Mus musculus [3] (Mus musculus, read-out: ED50), > 50 mg/kg.

For `CC(=O)Nc1ccc(C2CN3CCCC3c3ccccc32)cc1` (stereo unspecified), the ED50 was 0.04 mg/kg with Mus musculus [1]; 0.04 mg/kg in the experiment on Mus musculus [7]; 1.37 mg/kg in the experiment on Rattus norvegicus [12]; 0.31 mg/kg in the experiment with Mus musculus [3] (Mus musculus, read-out: ED50).

Turning to `CS(=O)(=O)c1ccc(C2CN3CCCC3c3ccccc32)cc1` (stereo unspecified), the inhibition in vivo at 4 mg/kg with Rattus norvegicus [13] (read-out: Inhibition) was found to be 1.5%. In addition, the ED50 in the experiment with Mus musculus [7] was 30 mg/kg; in the experiment on Mus musculus [3] (Mus musculus, read-out: ED50), ~5 mg/kg.

Regarding `CSc1ccc(C2CN3CCCC3c3c(Br)cccc32)cc1.Cl` (stereo unspecified), in the experiment with Mus musculus [3] (Mus musculus, read-out: ED50), the ED50 was > 5 mg/kg.

As to `Clc1ccc([C@@H]2CN3CCC[C@@H]3c3ccccc32)cc1`, in the experiment on Rattus norvegicus [14], the inhibition in vivo at 5 mg/kg turned out to be 52%. Further, the 50% effective dose (ED50) amounted to 0.39 mg/kg with Mus musculus [1]; 0.14 mg/kg in the experiment with Mus musculus [7]; 0.76 mg/kg in the experiment with Mus musculus [3] (Mus musculus, read-out: ED50).

With `CSc1ccc(C2CN3CCCC3c3ccc(Cl)cc32)cc1.Cl` (stereo unspecified), the Ki in experiment [5] worked out at 8.6 nM; in experiment [9], 103 nM; in experiment [11], 16.2 nM. Moreover, the inhibition in vivo at 5 mg/kg with Mus musculus [4] was 30%. Further, the ED50 in the experiment with Mus musculus [1] and in the experiment on Mus musculus [7] was > 3 mg/kg each time.

Regarding `Clc1ccc(C2CN3CCCC3c3cc(Cl)ccc32)cc1` (stereo unspecified), the Ki in [9] and in experiment [11] was 3.2 nM each time. Also, the inhibition in vivo at 5 mg/kg in the experiment with Rattus norvegicus [14] worked out at 22%. The ED50 in the experiment on Mus musculus [7] was 4 mg/kg. For the same compound, in the experiment on Mus musculus [15], the inhibition in vivo at 2 mg/kg turned out to be 30%.

Take `COc1ccccc1C1CN2CCCC2c2ccccc21` (stereo unspecified): the ED50 is ~0.6 mg/kg in the experiment on Mus musculus [1]; ~0.3 mg/kg in the experiment with Mus musculus [7]; 0.81 mg/kg in the experiment with Mus musculus [3] (Mus musculus, read-out: ED50). The compound also returned an inhibition in vivo at 4 mg/kg in the experiment with Rattus norvegicus [13] of 5.2%.

Take `N#Cc1ccc(C2CN3CCCC3c3ccccc32)cc1` (stereo unspecified): the ED50 was 15 mg/kg with Rattus norvegicus [12] and ~3 mg/kg in the experiment on Mus musculus [3] (Mus musculus, read-out: ED50).

As for `CNCCC(Oc1ccc(C(F)(F)F)cc1)c1ccccc1` (stereo unspecified) [FLUOXETINE], the ED50 in the experiment on Rattus norvegicus [12] amounted to 12.7 mg/kg; in the experiment with Mus musculus [3] (Mus musculus, read-out: ED50), 0.43 mg/kg.

As to `C[S+]([O-])c1ccc(C2CN3CCCC3c3ccccc32)cc1` (stereo in doubt; 11a), the Inhibition (in general, the percentage by which the read-out fell short of the control) in experiment [16] came out at 12%; in experiment [6] it was 2%; in experiment [8], 4%. Besides, in the experiment on Mus musculus [3], the ED50 is >5 mg/kg.

In the case of `COc1cc(OC)c2c(c1)C1CCCN1CC2c1ccc(SC)cc1.Cl` (stereo unspecified), the values for the Inhibition in experiment [16], in experiment [6] and in experiment [8] were 68%, 67% and 55%, respectively. For the same compound, the median effective dose (ED50) with Mus musculus [3] (Mus musculus, read-out: ED50) was ~5 mg/kg.

`CSc1ccc(C2CN3CCC[C@@H]3c3ccccc32)cc1` (single isomer, unassigned; (-)): in the experiment with Mus musculus [3], the ED50 was ~5 mg/kg.

For the compound `CSc1ccc(C2CN3CCC[C@@H]3c3ccccc32)cc1` (single isomer, unassigned; (+)), in the experiment on Mus musculus [3], the ED50 was determined as 0.043 mg/kg.

In the case of `Br.CCSc1ccc(C2CN3CCCC3c3ccccc32)cc1` (stereo unspecified), the ED50 was > 10 mg/kg in the experiment on Mus musculus [1]; ~3 mg/kg in the experiment on Mus musculus [7]; 0.54 mg/kg in the experiment on Mus musculus [3] (Mus musculus, read-out: ED50). The inhibition in vivo at 40 mg/kg with Rattus norvegicus [17] worked out at 36%.

As to `NC(=O)c1ccc(C2CN3CCCC3c3ccccc32)cc1` (stereo unspecified), the Ki in [9] was 84.5 nM; in experiment [11] it was 90.2 nM. Besides, the ED50 in the experiment with Rattus norvegicus [18] is 4.5 mg/kg; in the experiment with Mus musculus [3] (Mus musculus, read-out: ED50), ~5 mg/kg.

`Br.CSc1ccc(C2CN3CCCC3c3c(C)cccc32)cc1` (stereo unspecified): the Ki in experiment [5] was 2.4 nM; in experiment [9], 57.7 nM; in experiment [11] it was 11.5 nM. The ED50 was > 3 mg/kg in the experiment on Mus musculus [1]; ~1 mg/kg with Mus musculus [7]; 0.16 mg/kg in the experiment with Mus musculus [3] (Mus musculus, read-out: ED50).

`CSc1ccc(C2CN3CCC[C@@H]3c3ccccc32)cc1` (stereo in doubt; 3b): the ED50 with Mus musculus [1] was > 30 mg/kg; in the experiment with Mus musculus [7] it was 0.4 mg/kg; with Rattus norvegicus [12], 0.2 mg/kg; in the experiment on Mus musculus [3], 0.081 mg/kg.

As for `CSc1ccc(C2CN3CCCC3c3c(C#N)cccc32)cc1.Cl` (stereo unspecified), the Ki in experiment [5] was found to be 14.7 nM; in experiment [9], 2800 nM; in experiment [11], 390 nM. Moreover, in the experiment on Mus musculus [3] (Mus musculus, read-out: ED50), the ED50 was > 5 mg/kg.

Take `Clc1ccccc1C1CN2CCC[C@@H]2c2ccccc21` (stereo partly specified): the ED50 with Mus musculus [1] is > 60 mg/kg; in the experiment on Mus musculus [7] it was 0.17 mg/kg; in the experiment with Rattus norvegicus [12], > 25 mg/kg; with Mus musculus [3] (Mus musculus, read-out: ED50) it was > 25 mg/kg.

For the compound `Fc1ccc([C@@H]2CCNC[C@H]2COc2ccc3c(c2)OCO3)cc1` [PAROXETINE], the ED50 with Rattus norvegicus [12] stood at 0.49 mg/kg; in the experiment with Mus musculus [3] (Mus musculus, read-out: ED50), 0.062 mg/kg.

Turning to `Clc1ccc(C2CN3CCCC3c3ccccc32)c(Cl)c1` (stereo unspecified), the ED50 with Mus musculus [3] (Mus musculus, read-out: ED50) is ~5 mg/kg.

As for `COc1ccc(OC[C@H]2CN(C)CC[C@@H]2c2ccccc2)cc1` [FEMOXETINE], the ED50 with Mus musculus [1] is 3.5 mg/kg; in the experiment with Mus musculus [7], 2.1 mg/kg; with Rattus norvegicus [12], 11.4 mg/kg; in the experiment on Mus musculus [3] (Mus musculus, read-out: ED50), 3.3 mg/kg.

Regarding `c1ccc([C@@H]2CN3CCC[C@@H]3c3ccccc32)cc1`, the ED50 in the experiment on Mus musculus [1] was 0.34 mg/kg; with Mus musculus [7], 0.07 mg/kg; in the experiment on Mus musculus [3] (Mus musculus, read-out: ED50), > 25 mg/kg.

As for `CN(C)CCCC1(c2ccc(F)cc2)OCc2cc(C#N)ccc21` (stereo unspecified) [CITALOPRAM], the ED50 with Rattus norvegicus [12] is 0.78 mg/kg; with Mus musculus [3] (Mus musculus, read-out: ED50) it was 0.29 mg/kg.
